Assay results reported in the EternaBench riboswitch data.

System: MS2 coat protein
Experiment: apparent Kd, MS2 coat protein; higher = weaker binding; RNA-MaP array; FMN 200 µM where present
Summary of the method: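 Designs were transcribed by stalled E. coli RNA polymerase on Illumina sequencing-chip clusters. They were titrated with SNAP-549-labelled MS2 coat protein from 0.7 or 1.5 nM, doubling to 3 µM, in 100 mM Tris-HCl pH 7.5, 80 mM KCl, 4 mM MgCl2, BSA, DTT, yeast tRNA and Tween-20, without and then with constant ligand. The apparent Kd is the median of filtered per-cluster fits after normalisation of green signal to red-channel RNA signal and control-cluster median Fmax.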

[1] = designed as: OFF switch for flavin mononucleotide, no ligand
[2] = ligand present: flavin mononucleotide, designed as: OFF switch for flavin mononucleotide
[3] = designed as: ON switch for flavin mononucleotide, no ligand
[4] = ligand present: flavin mononucleotide, designed as: ON switch for flavin mononucleotide

| Sequence | apparent Kd [1] | apparent Kd [2] | apparent Kd [3] | apparent Kd [4] |
| --- | --- | --- | --- | --- |
| AUUCCUAAUGUUAGGAUAUGCGACGGGUGACCGUUGCAGAAGGAACAUGAGGAUCACCCAUGUUUAAUAAAAUC | 17.3 nM | 111 nM | – | – |
| CAAAACGAGGCAGGAUAUCAAUACAUGAGGAUCACCCAUGUGUGACGUAGGCCGGUCUUCGUGACUGAGAAGGGUCUCUAGUUA | 11 nM | 40.5 nM | – | – |
| UGUCGGAGCAGAGGAUAUUACAUGAGGAUCACCCAUGUAUGCACCAAUAGCUGGAAACAGCAAUGUAAGAAGGCUGCUCCGACA | 5.38 nM | 15.2 nM | – | – |
| CGGUCCCAUGUGAGGAUAUCGGAGCGAAAAUACUGCGAGAAGGUACAUGAGGAUCACCCAUGUCUCCUAUUGCC | 16.5 nM | 32.5 nM | – | – |
| UUAUACAUGAGGAUCUCCCAUGACAUGAGGAUCACCCAUGUGCAGGAUAUACGUGUUAUAAUAUAGUAGAAGGGCAGUCUAUGU | 27.2 nM | 66.5 nM | – | – |
| UGGAUGGUAUGAGGAUAUGCGCGCGAAACGCGCGCAGAAGGCAUGUCAAUAGACAUGAGGAUCACCCAUGUACUAUCCAUCCAC | – | – | 121 nM | 9.41 nM |
| UGUUGUAUUACAGGAUAUCUAUGAUUUUUAUCUAGAGAAGGGUAUUCACAUGAGGAUCACCCAUGUAUAUACGAGGAAGUUGUG | – | – | 31.2 nM | 30.6 nM |
| GCAGCUAAUGCAGGAUAUCAGCACGUGUAGUGCUGAGAAGGGCACAUGAGGAUCACCCAUGUGAUCAAUUAAUAUUAAUGCUGC | 24.9 nM | 152 nM | – | – |
| AUGUGACGGUGCGCAUGUGGACGGAGAAGGCAGACAUGAGGAUCACCCAUGUGAGCCUGCUAUUCUGAGGAUAUCCGUUCGCAC | 31.7 nM | 158 nM | – | – |
| GUCAGCUCGUGAGGAUAUACAACACUGCUUCGGCAGUGUAUUGAGAUCACAUGAGGAUCACCCAUGUAGAAGGCACGAGCUGAU | 12.9 nM | 225 nM | – | – |
| AAUUAACUCACAGGAUAUAGCAGAGGUCGAGUGUACUUACAGGCGACGAGGCUAGAAGGGUGACCACAUGAGGAUCACCCAUGU | – | – | 621 nM | 103 nM |
| UAAUUGUGAGGAUAUUCGUUUUUCUCGGAGACGAGAAGAACGGAGAAGGCACAUGAGGAUCACCCAUGUUCCUU | 18 nM | 91.7 nM | – | – |
| AUUGUAAUGUCAGGAUAUAUUAUAUUUUACAUAGUAGAAGGGAUAAUUAUACUCAUGUACAUGAGGAUCACCCAUGUUAAAUAU | – | – | 179 nM | 29.6 nM |
| ACAUUGCGAGGAUAUACAUGAGGAUCACCCAUGUGGUGGCAGAUACGGUAGGGCUAGUGUAGAAGGUGUCAUGG | 528 nM | 435 nM | – | – |
| UUUUAACAUGAGGAUCACCCAUGUGAGGAUAUCGAAAUUUAUAUUAAUAUUUUUAUAUCGAGAAGGCACAUUUU | 92.8 nM | 78.4 nM | – | – |
| CCCUGAUCGAGAGGUAGGAGUGGUAGAAGGCGACCGGUGCCAGAUGACAUGAGGAUCACCCAUGUCGAGGAUAUACCACAGAAU | 7.6 nM | 11.5 nM | – | – |
| UUGCGGUCAGGAUAUGCAUGGCGGGACUUGCGUCGUGGCGUGGAGAAGGGACAUGAGGAUCACCCAUGUGGAGC | 54.5 nM | 59.9 nM | – | – |
| CGAUAAAGGUGAGGAUAUGAGAAUAGAAAGAAAUCAGAAGGCACACAUGAGGAUCACCCAUGUGAGUUCUUGAGAUUACAUGGU | 14.9 nM | 15.1 nM | – | – |
| GCGCUGCAGCGGUGCACGAGACAUGAGGAUCACCCAUGUGACAGAAGGGACUUGUUAAAGGUAGGUCAGGAUAUGUCUUAAAAG | – | – | 190 nM | 59.8 nM |
| UAAGUUGAGGAGAAGGGAGCACAUGAGGAUCACCCAUGUGGUUCUUUGUGCUCAGGAUAUCCAUGGAGCUCCGUCGCGUUCCAG | 103 nM | 19.1 nM | – | – |
| AAAUCCAACGAAGGAUAUACAAACAUGAGGAUCACCCAUGUGUCUUUCGUGUAACUGGAAUUCGGGUAGAAGGUCGUUGACAUA | 11.8 nM | 17.6 nM | – | – |
| AAAAAAAAAUCUCAGGAUAUAGAUUAUAGAACAUGAGGAUCACCCAUGUAGUGAAAGAAGAAAAACUAGAAGGGAGGAAAAAAAAA | – | – | 100 nM | 66.6 nM |
| GCCAGGCAUGUAGGAUAUCCAUUGCGUCGCGUUGGAGAAGGGCAGCACACAUGAGGAUCACCCAUGUGGUCUCCCAUGAUGUGU | 209 nM | 223 nM | – | – |
| UUCGUGCAGCUUUGCUGUACGCGUACAUGAGGAUCACCCAUGUAGGAUAUGGUACGCUUUGCGUGCUAGAAGGAUAUGGAAAGG | 14.7 nM | 16.6 nM | – | – |
| CUUUUGUGAGGAUAUCAGUAGUAAAUAAUUAAAAUUACUACUGAGAAGGCACAUGAGGAUCACCCAUGUUCCUC | 42.2 nM | 284 nM | – | – |
| GAGUGGUGGAGAGGAUAUACAUUGUUAUUCACUGUAGAAGGUUCUAACAUGAGGAUCACCCAUGUAGGACUAUUCCUGAGUUUU | – | – | 12.4 nM | 9.82 nM |
| CCUGAGUCAGGAUAUUGUACCAGUCUAAAACCAGACUGACCCAAGAAGGGACAUGAGGAUCACCCAUGUGAAAA | 30.2 nM | 25.5 nM | – | – |
| GGUGCGUUUGUGAGGAUAUGCUGGUCCUUGGUUCGGCAGAAGGCACAUGAGGAUCACCCAUGUGGUGUCGCUCC | 41.7 nM | 139 nM | – | – |

| Sequence | apparent Kd [1] | apparent Kd [2] | apparent Kd [3] | apparent Kd [4] |
| --- | --- | --- | --- | --- |
| GUGCUUGUCGAAGGAUAUGGUUACAUGAGGAUCACCCAUGUUAUGCUUGGAAAAUUGUUUAGUUUCCAGAAGGUCGAUUAGUUG | 19.7 nM | 17.7 nM | – | – |
| UGAUAGGACAGAGGAUAUACGUAUAUUCUCCUAAACAUGAGGAUCACCCAUGUAGAAGGCUGUCCUAUCUAAGUCGGAAACGAC | 5.4 nM | 23.4 nM | – | – |
| UGAUCGAAAGAUCAUAGAUUCUGCUAGGAUAUGCAGAAGUUUCAAUUUACAUGAGGAUCACCCAUGUAGAAGGAGUAGAGUCUA | 5.48 nM | 5.98 nM | – | – |
| GAAAGGGCAGGAUAUGCAGAGAGAGAGAGAGAGAGAAAAAAACAUGAGGAUCACCCAUGUAGAAGGGCCGAAAG | 34.8 nM | 39.1 nM | – | – |
| UUUAUUUCGGCAGGAUAUACAUGUAUAUAUAUUCCCUCAUAUCUUAUUACAUGAGGAUCACCCAUGUAGAAGGGCCUUCUUCUC | 206 nM | 160 nM | – | – |
| GCAUGCAAGUAGAAGGUCGGAUAUUUUGAUACCGAAGGAUAUACAGAAUCAUAUCCACAUGAUAACAUGAGGAUCACCCAUGUA | 21.4 nM | 26.7 nM | – | – |
| UUUUACGUUUCGUAGCAGUGUCAUCGAGAAGGCCCUGACAUGAGGAUCACCCAUGUUGUUACAUGGGAGGAUAUCGAUGAUUUU | – | – | 16.4 nM | 5.21 nM |
| AUACCACGAGGAUAUCGUCUAUAAUACAUGAGGAUCACCCAUGUUAUAUCUGUAAUGUUUCGAGAAGGCGUGUUUU | 17.5 nM | 14.2 nM | – | – |
| UGAAAUCAUGUAGGAUAUGCAUGGCGAAGCUACGCAGAAGGACAUGAGGAUCACCCAUGUUAUAGCUACUCAGUUCGGUGGCAA | 38.5 nM | 195 nM | – | – |
| UGAACUUCAGAGAAGGUCGAAUCGCAACGGUUCGAAGGAUAUCUGGAAACAUGAGGAUCACCCAUGUAACCGGGUGGAUGUCCU | 56.8 nM | 246 nM | – | – |
| AUCAGCUCGUCAGGAUAUACAUCACUGCUUCGGCAGUGUAUUAAGAUUACAUGAGGAUCACCCAUGUAGAAGGGACGAGCUGAU | 17.2 nM | 20.8 nM | – | – |
| UUAACACAUGAGGAUCACCCAUGUUAGGAUAUUGUGGUGGGAACAACUGGGAAACGCACGAGAAGGGACACACA | 35.7 nM | 26.2 nM | – | – |
| AAGGUGUUAGGAUAUCGUAGUUUGAGGCAGACGGGAUUUUGCGAGAAGGAACAUGAGGAUCACCCAUGUAGGAU | 27.2 nM | 30.4 nM | – | – |
| GGUGCAUAUGAGAAGGCGGUCAUGAAACAUGAUCGAGGAUAUCAUGUAAACAUGAGGAUCACCCAUGUAUGGGAAUAAUGCACC | – | – | 238 nM | 16 nM |
| GUCCAACAUGAGGAUCACCCAUGUCAGGAUAUACCGGGCGAAAGAAAGGCCCAUAAGGGUAGAAGGGACGGUGU | 15.8 nM | 21 nM | – | – |
| GAGAAGUCAGGAUAUGCUGCUCGUCACUUGCGUGAUGAGUAGCAGAAGGGACAUGAGGAUCACCCAUGUAAAGA | 51.2 nM | 64.5 nM | – | – |
| GAAUUCGCAUGAGGAUAUGCUCCCGUUUCGGGAGCAGAAGGCAUGUCAUAAGACAUGAGGAUCACCCAUGUAGUUAAGAUUGAA | – | – | 196 nM | 11.3 nM |
| UGUGCAUCAGGAUAUAUGUGGCGACCGUGAGGUCGAAGGUUACAUGAGGAUCACCCAUGUAGAAGGGAUGUACU | 63.2 nM | 187 nM | – | – |
| UGUUGUAGUACAGGAUAUGCGGUGGAUUCGGACAUGAGGAUCACCCAUGUGCCUUUAUAACGUCUGCAGAAGGGUGAAAGAACG | – | – | 500 nM | 130 nM |
| UUGAGGAAUUAAGGAUAUUGAGUACAUAUGUUUAACAUGAGGAUCACCCAUGUGGGUUGCGGUAUCGAGAAGGUAAAUUACAAG | – | – | 129 nM | 133 nM |
| UGGUACAACGGAGGAUAUCAUGUAAAUACAUGAGGAUCACCCAUGUCGUACGAGAGUACGGAGAUUGAGAAGGCCGUUGUACCU | – | – | 25.7 nM | 16.1 nM |
| AAACCGCAAGGAUAUUGUGGCGCUGACAUGAGGAUCACCCAUGUGGUGCUAGUCCCGCUGCGAGAAGGUGUGUAAA | 12.4 nM | 26.8 nM | – | – |
| UGUGAGUUGAUGUUAGAUAGGAGAACAUGAGGAUCACCCAUGUAGGAUAUUCAAAGACGAAGAUAGAAGAAGGACAUAGGUAUC | 24.8 nM | 66.2 nM | – | – |
| GCACAUGAGGAUCACCCAUGUGGUCCAGAAGGCCAGAGGACUUGCUUUUAGCAAGUCCUUCAAAUGGAGGAUAUGGAGGGUUCU | – | – | 237 nM | 42 nM |
| GGAUAUAUUACAUGAGGAUCACCCAUGUCAGAACGGGUAAUCAGAAGGUACUAUUAGAGAAAGAGUAAGGAUAUGAUUAUAUCC | – | – | 801 nM | 165 nM |
| GUGCCUAACUAGAAGGCCGAUAGCAAAGCUAUCGGAGGAUAUGGGUUCCGGAAACGGACAUGAGGAUCACCCAUGUGGCACAAA | – | – | 86.5 nM | 12.8 nM |
| AGAGACUUGGGAGGAUAUGCCUGAUGGACACGGGCAGAAGGCCCAAACAUGAGGAUCACCCAUGUAUCUACGCCUUGAACGGGC | – | – | 236 nM | 17.7 nM |
